Measured values as given in ChEMBL document CHEMBL4513216, “Probing the Open Global Health Chemical Diversity Library for Multistage-Active Starting Points for Next-Generation Antimalarials” (ACS Infect Dis, 2020).

assay: Toxicity liver stage against HepG2, at 10uM; type: cell-based; design: test concentration 10 uM, cell line HepG2-A16-CD81EGFP; settings: human, HepG2-A16-CD81EGFP cells; read-out: INHIBITION
Summary of the method: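 Uninfected HepG2-A16-CD81EGFP cells, 3 × 10^3 per well, 1536-well, plated on prespotted compound at 10 μM final, parasite-free screening media added to match infected plates; puromycin 10 μM positive, DMSO 0.5% negative; run in parallel with 48 h PbLuc assay at 37 °C, 5% CO2; viability by CellTiter-Glo luminescence, normalized to controls.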

SMILES	cytotoxicity at 10 µM [%]
COc1cccc(CN2C[C@@H](F)[C@@H](OCc3nc4cnccc4[nH]3)C2)c1	-1.72
O=C1COc2ccc(S(=O)(=O)NCCC3=CCCCC3)cc2N1	5.42
Cc1cccc(NC(=O)Nc2c[nH]c(=O)[nH]c2=O)c1C	8.2
COc1ccc2c(c1)[nH]c1c(N(C)CC3OCCO3)ncnc12	18.2
CCc1c(C)sc2c1c(N)nc(=O)n2CCN(C)C	3.85
COc1ccc(N2CCN(C(=O)c3cc(=O)c(OC)c[nH]3)CC2)cc1	-0.244
Cc1nn(-c2ccc(C(=O)O)cc2)c2c1C(C(F)(F)F)SCC(=O)N2 (configuration not stated)	-1.24
O=C(Cc1cccc(F)c1)N1CCc2ncnc(N3CCCC3)c2CC1	-4.9
CCc1nc(-c2noc3ccc(C(=O)N(C)CCOC)cc23)co1	-138
CN1CC[C@]2(CN(C(=O)c3ccc[nH]3)C[C@H]2c2ccccc2)C1=O	11.6
CN(C)c1ncnc2c1CCN(c1cccc(F)c1)CC2	18.5
COCC1c2nnn(CC3CC3)c2CCN1C(=O)CS(C)(=O)=O (configuration not stated)	-129
O=C(NCC1CCCO1)c1nc2c(s1)CCCN2CC1CC1 (configuration not stated)	-0.843
CCc1c(C)n(C)c2nc3ccccc3n2c1=O	5.94
O=C(Cn1cc(-c2ccccc2)ncc1=O)Nc1nccs1	-4.83
CC(=O)N1CC[C@H]2OCC[C@@H](C(=O)N3CCCCO3)[C@@H]2C1	-5.1
O=C(NCC1CC1)C1CN(C(=O)c2ccncc2)CC12CCOCC2 (configuration not stated)	0.381
CCn1ccc(-c2nnc(SCC(=O)NCC(C)C)n2CC)n1	5.44
Cc1cccc(Nc2noc3c2CN(C(=O)c2ccn(C)n2)CC3)c1C	-0.61
COc1ccccc1N1CC(NC(=O)Cn2cc(C(C)C)nn2)CC1=O (configuration not stated)	11.5
O=C(CN1CCC2(CC1)NC(=O)c1cc(Br)ccc1N2)NC1CC1	4.79

SMILES	cytotoxicity at 10 µM [%]
O=C(NCc1ccc2c(c1)OCO2)[C@H]1C=CCN1c1ncccn1	-4.52
CN(C)c1ccc(CC2CCCN(c3cnccn3)C2)nn1 (configuration not stated)	4.71
O=C(C1CCC1)N1CCCC(c2ccnc(Nc3cnccn3)n2)C1 (configuration not stated)	-22.7
O=C(c1cscn1)N1CCC(Cc2cnc3[nH]ccc3c2)C1 (configuration not stated)	-26.5
CN1CC(=O)N(C2CCNC2)Cc2c(NC3CCCC3)ncnc21 (configuration not stated)	9.46
O=C(NC1CCc2nccn2C1)c1ccc(OCC2CC2)nc1 (configuration not stated)	4.36
CCn1cnnc1CNC(=O)NC(c1ccccc1)C1CCCC1 (configuration not stated)	12
O=C(CCOCc1ccccc1)NS(=O)(=O)N1CCOc2ccccc21	9.15
NC(=O)CC1CCCN(c2cncc(SCc3ccccc3)n2)C1 (configuration not stated)	11
CN(C)C(=O)Cn1cnc2c(Br)cccc2c1=O	-8.97
CCOC(=O)c1ccc(CNC(=O)c2ccc(Cl)cn2)o1	6.72
CCc1cc(NC(=O)N2CCC(Oc3cccnc3)C2)n(C)n1 (configuration not stated)	5.95
O=C(NCCN1CCOCC1)c1ccc(-c2ccccc2)[nH]c1=O	1.58
Cc1ccc(C(=O)NCCN2CCOCC2)c(=O)[nH]1	-8.44
CC(C)(O)CSCCNCc1ccc(Cl)c2cccnc12	-8.87
CC1(NC(=O)Cc2csc(NC(=O)c3ccccc3)n2)CCS(=O)(=O)C1 (configuration not stated)	0.271
O=C(NCCCN1CCOCC1)c1cc(-c2ccccc2)[nH]n1	-161
NC(=O)CCS(=O)(=O)Cc1ccc(OCC(F)(F)F)cc1	-4.16
CCOC(C)c1nc(Cn2cc(-n3cccc3)cn2)cs1 (configuration not stated)	3.81
Cc1ncsc1CN(C)C(=O)C(CC(C)C)N1CCCCC1=O (configuration not stated)	3.28
COc1ccccc1S(=O)(=O)Nc1cnc(O)cc1C	-13.2

SMILES	cytotoxicity at 10 µM [%]
COc1ccccc1CNC(C)c1cnc2cc(C)nn2c1C (configuration not stated)	8.32
CN1CCN(Cc2cccc(NCc3ncc[nH]3)c2)CC1	-6.44
O=C1NCCN1C1CCN(Cc2ccccn2)CC1	4.08
Cc1cnn(CC2CCCN2Cc2coc(-c3ccccc3)n2)c1 (configuration not stated)	-5.26
CC(=O)NCC(=O)N1CCN(Cc2cccnc2)c2ncccc2C1	-114
CC1(c2ccccc2)CCC(=O)N(CC2(N3CCOCC3)CCCC2)C1 (configuration not stated)	8.8
COCC1CCN(Cc2cc(O)c3c(C)ccc(C)c3n2)CC1	-6.09
Clc1cccc2c3c([nH]c12)CCN(Cc1cc2n(n1)CCNC2)C3	-0.735
O=C(O)C1(n2ccc(-c3ccco3)n2)CCN(Cc2ccsc2)CC1	-129
CN1CCN(Cc2nnc(C3CCN(S(C)(=O)=O)CC3)n2C)CC1	4.67
Cn1cc(C(=O)N2CC[C@H](N3CCOCC3)[C@H](CCCO)C2)cn1	-158
Cc1cc(C2CCC2)nc(N2CCC3(CCCN(C)C3=O)C2)n1 (configuration not stated)	-6.62
Cc1nonc1C(=O)N1CC[C@@]2(O)CCN(C3CCCCC3)C[C@H]2C1	-132
Cc1ccc(C(N)=O)c(N2C[C@H]3OC(=O)N(C4CCCC4)[C@H]3C2)n1	5.54
CCn1cc(CN(C)C(=O)C(c2ccccc2C)N(C)C)cn1 (configuration not stated)	0.0381
O=C(c1ccc2c(c1)CCO2)N1CCN(c2ccc(Cl)cn2)CC1	9.56
Cc1ccc(C2(C(=O)N3CCC(n4cc(C(C)O)nn4)CC3)CC2)cc1 (configuration not stated)	-2.26
COC(=O)c1ccc(OC)c(CN2CCN(CC(C)C)C(=O)C2C)c1 (configuration not stated)	-20.3
COc1cccc(-c2cc(C(=O)NCCn3nc(C)nc3C)[nH]n2)c1	-2.77
Cc1onc(N)c1S(=O)(=O)N1CCCCC1C (configuration not stated)	12.4
CNc1ncccc1C(=O)N1CCc2c(nc(N)[nH]c2=O)C1	3.61

SMILES	cytotoxicity at 10 µM [%]
COCCCC1CCCN(C(=O)CCc2cc(O)no2)C1 (configuration not stated)	8.41
COCCN1CCC(NCc2cc(F)ccc2F)C1 (configuration not stated)	-21.9
COc1ccccc1CC(=O)NS(=O)(=O)c1ccc(NC(C)=O)cc1	-2.18
CCCC(=O)NC(C(=O)OC)c1cc(F)ccc1F (configuration not stated)	8.55
CN1CCCN(C(=O)NCc2cc(Br)cs2)CC1	-16.7
CC(Cn1ccnc1)NC(=O)N1CCN(Cc2ccco2)CC1 (configuration not stated)	-2.07
CCc1nc(CN(C(C)=O)C2CCN(Cc3csc(C)n3)C2)no1 (configuration not stated)	-12.8
COc1ncccc1CNC(=O)NCc1ccco1	-12.8
CC(O)(CN1CCN(CCO)CC1)c1cccc(C(F)(F)F)c1 (configuration not stated)	-17.5
Cn1ccnc1CN1CCCC1Cn1cccn1 (configuration not stated)	-13.8
Cc1cnn(CC2CCCN2C(=O)CCc2ccncc2)c1 (configuration not stated)	-10.6
N#Cc1ccsc1C(=O)N1CCCN(Cc2cscn2)CC1	3.48
Cc1noc2ncc(C(=O)NCC3CCOC3)cc12 (configuration not stated)	-1.47
Cn1ccnc1CN1CCN(CC(O)c2cccc(F)c2)CC1 (configuration not stated)	1.59
CN(C)C(=O)N1CCC2(CC1)NC(=O)c1ccccc12	-10.1
CCS(=O)(=O)N1CCCC2(CCCN2Cc2cccc(Cl)c2)C1 (configuration not stated)	-143
Cc1nc(COC[C@]23COC[C@H]2CN(Cc2ccoc2)C3)cs1	-19.2
c1cnc(NC[C@H]2OC[C@@H]3CCN(Cc4nccs4)C[C@@H]32)nc1	-3.38
CCc1ccc(CN2Cc3nccn3CC(Cn3cncn3)C2)o1 (configuration not stated)	-137
